The record followed here is ChEMBL document CHEMBL1121744, “Synthesis and antihypertensive activity of a series of 8-substituted 1-oxa-3,8-diazaspiro[4.5]decan-2-ones” (J Med Chem, 1981).

Several values for one entry are separate records, joined by “and”; a condition that tells them apart may be missing. Equal entries are not always repeated. Activity calls are given as the source filed them. The rule behind the calls is not given here. Some results are limits rather than exact numbers.

In data set [1] the test system is Rattus norvegicus. As to the kind of experiment: Antihypertensive activity as percentage fall in systolic blood pressure in spontaneously hypertensive rats after a period of 3 hr for a dose of 12.5 mg/kg po. The data set is classed as functional, Artery. Summed up:
(§1)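 Male Okamoto-Aoki SHR, trained, in groups of four matched for mean systolic pressure; one group per run received water vehicle. Oral dosing in water (0.1 mL per 10 g) on two consecutive mornings. After the day-2 dose, rats were restrained at 30.0 ± 1.0 °C. Systolic pressure was read by tail cuff (inflated to 300 mmHg, first pulse) at 1–4 h. % fall is versus the untreated control group, by 1-tail t test (p ≤ 0.05).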

Data set [2] has as its system Rattus norvegicus. The data set can be described thus: Percentage fall in systolic blood pressure in spontaneously hypertensive rats after 3 h following 50 mg/kg p.o. The format is functional, Artery. The conditions noted are these: route oral. Summed up:
as §1

In data set [3] the test system is Rattus norvegicus. As to the kind of experiment: Antihypertensive activity as percentage fall in systolic blood pressure in spontaneously hypertensive rats after a period of 1 hr for a dose of 50 mg/kg. The format is functional, Artery. The essentials:
as §1

In data set [4] the test system is Rattus norvegicus. As to the kind of experiment: Antihypertensive activity as percentage fall in systolic blood pressure in spontaneously hypertensive rats after a period of 4 hr for a dose of 12.5 mg/kg po. The format is functional, Artery. The essentials:
as §1

The subject of data set [5] is Rattus norvegicus. As to the kind of experiment: Percentage fall in systolic blood pressure in spontaneously hypertensive rats after 2 hr following 50 mg/kg p.o. The conditions noted are these: route oral. The data set is classed as functional, Artery. The essentials: as §1
Data set [6] concerns Rattus norvegicus. As to the kind of experiment: Antihypertensive activity as percentage fall in systolic blood pressure in spontaneously hypertensive rats after a period of 2 hr for a dose of 12.5 mg/kg po. The format is functional, Artery. The essentials: as §1
For data set [7], the system named is Rattus norvegicus. As to the kind of experiment: Antihypertensive activity as percentage fall in systolic blood pressure in spontaneously hypertensive rats after a period of 1 hr for a dose of 12.5 mg/kg po. The data set is classed as functional, Artery. The essentials: as §1
Data set [8] relates to Rattus norvegicus. As to the kind of experiment: The antihypertensive activity as percentage fall in systolic blood pressure in spontaneously hypertensive rats after a period of 4 hr for a dose of 25 mg/kg po; NS=Not significant. The format is functional, organism-based. The arrangement: dose 25 mg/kg. The following applies: Artery. The essentials:
as §1

For data set [9], the system named is Rattus norvegicus. As to the kind of experiment: The antihypertensive activity as percentage fall in systolic blood pressure in spontaneously hypertensive rats after a period of 2 hr for a dose of 25 mg/kg po. The data set is classed as functional, Artery. The essentials:
as §1

Data set [10] concerns Rattus norvegicus. As to the kind of experiment: The antihypertensive activity as percentage fall in systolic blood pressure in spontaneously hypertensive rats after a period of 1 hr for a dose of 25 mg/kg po. The data set is classed as functional, Artery. The essentials:
as §1

For data set [11], the system named is Rattus norvegicus. The data set can be described thus: The antihypertensive activity as percentage fall in systolic blood pressure in spontaneously hypertensive rats after a period of 3 hr for a dose of 25 mg/kg po; NS=Not significant. The following applies: Artery. The format is functional, organism-based. The arrangement: dose 25 mg/kg. Summed up: as §1

The subject of data set [12] is Canis familiaris. As to the kind of experiment: Change in mean arterial pressure in anesthetized dogs for a dose of 1 mg/kg. The format is functional, Canis lupus familiaris, Artery. Summed up:
(§2)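 Dogs anesthetized with sodium pentobarbital (35 mg/kg iv), femoral artery cannulated for pressure, ECG-triggered heart rate, femoral vein for dosing. Rising iv doses were given 90 min apart, and each dose is the full dose, not cumulative. Value is the maximal mean arterial pressure change 10–15 min after each dose, two dogs per compound, ±3 mmHg. Saline served as control.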

Data set [13] has as its system Canis familiaris. As to the kind of experiment: Percent inhibition of the pressor responses to 7.5 ug/kg iv phenylephrine in pentobarbital-anesthetized dogs for a dose of 10 mg/kg. The data set is classed as functional. The conditions noted are these: Canis lupus familiaris. The essentials: (§3)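 Pentobarbital-anesthetized dogs (35 mg/kg iv) with femoral arterial pressure recording. Epinephrine (1 μg/kg), norepinephrine (0.75 μg/kg) and phenylephrine (7.5 μg/kg) iv challenges were given about every 10 min before and after rising iv test doses, which were spaced 90 min apart. Value is % inhibition of the pressor response.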

The test system of data set [14] is Canis familiaris. As to the kind of experiment: Change in mean arterial pressure in anesthetized dogs for a dose of 0.1 mg/kg. The data set is classed as functional, Canis lupus familiaris, Artery. Summed up: as §2
Data set [15] in a line: Distribution coefficient between 1-Octanol and phosphate buffer at pH7.4. The format is physicochemical. The following applies: 1-octanol/phosphate buffer, pH 7.4.
Data set [16] concerns Canis familiaris. The data set can be described thus: Percent inhibition of the pressor responses to 7.5 ug/kg iv phenylephrine in pentobarbital-anesthetized dogs for a dose of 1 mg/kg. The data set is classed as functional. The following applies: Canis lupus familiaris. The essentials:
as §3

The test system of data set [17] is Canis familiaris. As to the kind of experiment: (§4) Percent inhibition of the pressor responses to 1 ug/kg iv Epinephrine in pentobarbital-anesthetized dogs for a dose of 10 mg/kg. The data set is classed as functional. The following applies: Canis lupus familiaris. The essentials:
as §3

For data set [18], the system named is Canis familiaris. The data set can be described thus: Percent inhibition of the pressor responses to 0.75 ug/kg iv norepinephrine in pentobarbital-anesthetized dogs for a dose of 1 mg/kg. The data set is classed as functional. The conditions noted are these: Canis lupus familiaris. The essentials: as §3
Data set [19] relates to Canis familiaris. As to the kind of experiment: Percent inhibition of the pressor responses to 1 ug/kg iv Epinephrine in pentobarbital-anesthetized dogs for a dose of 1 mg/kg. The following applies: Canis lupus familiaris. The format is functional. The essentials:
as §3

Data set [20] deals with Canis familiaris. The data set can be described thus: Percent inhibition of the pressor responses to 7.5 ug/kg iv phenylephrine in pentobarbital-anesthetized dogs for a dose of 0.1 mg/kg. The format is functional. The following applies: Canis lupus familiaris. The essentials:
as §3

The subject of data set [21] is Canis familiaris. As to the kind of experiment: Change in mean arterial pressure in anesthetized dogs for a dose of 10 mg/kg. The data set is classed as functional, Canis lupus familiaris, Artery. The essentials:
as §2

Data set [22] has as its system Canis familiaris. The data set can be described thus: (§5) Percent inhibition of the pressor responses to 1 ug/kg iv Epinephrine in pentobarbital-anesthetized dogs for a dose of 0.1 mg/kg. The conditions noted are these: Canis lupus familiaris. The data set is classed as functional. The essentials: as §3
The subject of data set [23] is Canis familiaris. The data set can be described thus: Percent inhibition of the pressor responses to 0.75 ug/kg iv norepinephrine in pentobarbital-anesthetized dogs for a dose of 0.1 mg/kg. The data set is classed as functional. The following applies: Canis lupus familiaris. The essentials:
as §3

In data set [24] the test system is Canis familiaris. As to the kind of experiment: Percent inhibition of the pressor responses to 0.75 ug/kg iv norepinephrine in pentobarbital-anesthetized dogs for a dose of 10 mg/kg. The format is functional. The conditions noted are these: Canis lupus familiaris. The essentials: as §3
Data set [25] relates to Canis familiaris. As to the kind of experiment: Percent inhibition of the pressor responses to 0.75 ug/kg iv norepinephrine in pentobarbital-anesthetized dogs for a dose of 5.0 mg/kg. The format is functional. The conditions noted are these: Canis lupus familiaris. Summed up:
as §3

The subject of data set [26] is Canis familiaris. The description is as §5. The conditions noted are these: Canis lupus familiaris. The data set is classed as functional. Summed up: (§6)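 Dogs anesthetized with sodium pentobarbital 35 mg/kg iv; femoral artery cannulated for blood pressure, femoral vein for dosing. Epinephrine 1 μg/kg iv given at about 10-min intervals before and after increasing test doses. Test doses given iv at 90-min intervals. Result is per cent inhibition of the pressor response.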
The source holds these as a separate data set.

Data set [27] relates to Canis familiaris. Described as §4. The data set is classed as functional. The following applies: Canis lupus familiaris. Summed up:
as §6
The source holds these as a separate data set.

The subject of data set [28] is Rattus norvegicus. The data set can be described thus: Antihypertensive activity as percentage fall in systolic blood pressure in spontaneously hypertensive rats after a period of 4 hr for a dose of 50 mg/kg po. The data set is classed as functional, Artery. The essentials: as §1

With `CCC1NC(=O)OC12CCN(CC1COc3ccccc3O1)CC2` (stereo unspecified), the “Decrease in blood pressure” value is -13% in the data set on Rattus norvegicus [1]; 42% in the data set on Rattus norvegicus [2]; 51% with Rattus norvegicus [3]; -11% in the data set on Rattus norvegicus [4]; 54% and 42% in the data set on Rattus norvegicus [5] (50 mg/kg); 14% with Rattus norvegicus [6]. In addition, the “Decrease in blood pressure” value in the data set on Rattus norvegicus [7] is 22%.
Turning to `CCN1CC2(CCN(CC(O)C3COc4ccccc4O3)CC2)OC1=O` (stereo unspecified), the “Decrease in blood pressure” value in the data set on Rattus norvegicus [8] and in the data set on Rattus norvegicus [11] was “inactive” throughout. Besides, the “Decrease in blood pressure” value in the data set with Rattus norvegicus [9] was 9%; with Rattus norvegicus [10], 18%; in the data set on Rattus norvegicus [2], 11%; with Rattus norvegicus [3], 32%; with Rattus norvegicus [5] (50 mg/kg), 18% and 15%.
With `O=C(NC1CCN(CCc2c[nH]c3ccccc23)CC1)c1ccccc1` [INDORAMIN], the values for the MAP in the data set on Canis familiaris [12], with Canis familiaris [14] and in the data set on Canis familiaris [21] were -28 mmHg, -5 mmHg and -38 mmHg, respectively. In addition, the inhibition in vivo (in general, the change of the read-out against control, counted positive when it falls) at 10 mg/kg with Canis familiaris [13] is 93%; in the data set on Canis familiaris [17] it was above 100%. Further, the log distribution coefficient (logD) (commonly the decadic logarithm of the distribution of all forms, ionised or not, between an organic phase and buffer at a given pH) in data set [15] was found to be 2.13. Further, the figures for the inhibition in vivo at 1 mg/kg with Canis familiaris [16], in the data set with Canis familiaris [18] and in the data set with Canis familiaris [19] were 83%, 23% and 92%, respectively. For the same compound, the “Decrease in blood pressure” value with Rattus norvegicus [2] is 13%; in the data set on Rattus norvegicus [3], 33%; in the data set with Rattus norvegicus [5] (50 mg/kg) it was 20% and 11%. Moreover, the inhibition in vivo at 0.1 mg/kg was determined as 65% in the data set with Canis familiaris [20], 74% in the data set with Canis familiaris [22] and 21% with Canis familiaris [23].
In the case of `Cc1ccc(N(CC2=NCCN2)c2cccc(O)c2)cc1` [PHENTOLAMINE], the MAP in the data set with Canis familiaris [12] is -11 mmHg; in the data set with Canis familiaris [14] it was -9 mmHg; in the data set with Canis familiaris [21], -33 mmHg. Further, the inhibition in vivo at 10 mg/kg with Canis familiaris [13] was 100%; with Canis familiaris [24] it was above 100%; with Canis familiaris [27], above 100%. This compound also gave a logD in [15] of 0.82. Besides, the inhibition in vivo at 1 mg/kg in the data set with Canis familiaris [16] was 86%; in the data set on Canis familiaris [18], above 100%; with Canis familiaris [19], above 100%. In addition, the inhibition in vivo at 5 mg/kg with Canis familiaris [25] is above 100%. Moreover, the “Decrease in blood pressure” value is on record as 19% in the data set on Rattus norvegicus [2], 37% in the data set with Rattus norvegicus [3], 30% with Rattus norvegicus [5] and 16% with Rattus norvegicus [28]. The inhibition in vivo at 0.1 mg/kg in the data set with Canis familiaris [26] amounted to 41%; in the data set on Canis familiaris [20], 42%.
